# Experimental data taken from the RNAGym collection of RNA variant scans (doi:10.1126/science.aae0568).
# Variants at the floor of the assay were thinned out.
# B1: tRNA (parent)
# chain: GUUCCGUUGGCGUAAUGGUAACGCGUCUCCCUCCUAAGGAGAAGACUGCGGGUUCGAGUCCCGUACGGAACG
# Variants of: B1
# Test: yeast fitness relative to wild type (ratio to wild type); higher = fitter; tRNA-Arg(CCU), competitive growth, 37 C, YPD
# Summary of the method: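 A pool of Saccharomyces cerevisiae strains, each with a tRNA-Arg(CCU) gene variant at the native genomic locus, was competed in YPD at 37°C for 24 hours across six parallel replicates. The variants had been chemically synthesised at a 3% per-site mutation rate over 69 sites, and gene amplicons before and after competition were read by 100-nucleotide paired-end sequencing. Darwinian fitness relative to wild type rested on changes in genotype frequencies. Genotypes required ≥ 100 starting reads, and estimates < 0.5 were set to 0.5.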
row,Variant,yeast fitness
1,C4G U8G G18C C49U G58A G67A,≤ 0.5
2,C4U A15C C62G,≤ 0.5
3,C4U A21U U28C G52C A57C,≤ 0.5
4,C4U A15U U53A C62A,≤ 0.5
5,C4G U13C G23U G48C G50A,≤ 0.5
6,C4G G17U G23A C55A C61A,≤ 0.5
7,C4U A20C C34U C55U,0.532
8,C4U A20U C27G C30G A43G A65C G68C,0.639
9,C4G U19C G48C A69C,0.602
10,C4G U7A C22U C66A,≤ 0.5
11,C4G U8C A15G G23A C34G G67A,≤ 0.5
12,C4G U13A A43G C46G,≤ 0.5
13,C4U A20G A45U C61U C62G A69C,0.602
14,C4G G23A C24A C31A A36G,≤ 0.5
15,C4G U35A A36U,≤ 0.5
16,C4G G18C A65U,≤ 0.5
17,C4G U7G,0.642
18,C4U A15G G23C A37U U47C A65U,≤ 0.5
19,C4U A15C C46A A57G C61A A70C,≤ 0.5
20,C4G U7A G10C A20C C46G,≤ 0.5
21,C4G U7G G12C A20U C49U U54A C55U A70C,≤ 0.5
22,C4G G17A A57G,≤ 0.5
23,C4G U8G C27G G48C,≤ 0.5
24,C4U A20C C29U,0.715

row,Variant,yeast fitness
1,C4U A15C C34G A43C A65U,≤ 0.5
2,C4U A20G A40U A70G,≤ 0.5
3,C4G U8G G9A C11U C34G C61A,≤ 0.5
4,C4G U54A,0.572
5,C4G U54G,0.626
6,C4G U54C,0.886
7,C4U A21C C27U G63A A65G,≤ 0.5
8,C4G G50C C55G C62G,≤ 0.5
9,C4G G18C,0.599
10,C4G U32G,0.628
11,C4U A21G U47C A70G,≤ 0.5
12,C4G G18C C30A,≤ 0.5
13,C4G U7A G9C G17C G48A,≤ 0.5
14,C4U A20G A45U C61U C62G,0.53
15,C4G U8C U16A A21C C24G A37U C55U,≤ 0.5
16,C4U A14U C33U C49G C55A,≤ 0.5
17,C4U A14C C29U A65G,0.765
18,C4U A21C A42G,≤ 0.5
19,C4G U8C A21G,0.605
20,C4U A20U C29G C49G G63C,≤ 0.5
21,C4U A15C G67C,0.54
22,C4G G12A U19C C29G A57G C61A A65C C66U,0.634
23,C4G U7C C24U A65G,0.857
24,C4U A20U A40U G56C,≤ 0.5

row,Variant,yeast fitness
1,C4G G48A C49U G50A G51C U64A A70C,≤ 0.5
2,C4G U8A G12A U35G,≤ 0.5
3,C4U A21U U35C G50C,≤ 0.5
4,C4G U8A G12A,0.6
5,C4G U64G,0.671
6,C4G U64C,0.872
7,C4G U64A,0.707
8,C4G G18A C30U C60G,0.515
9,C4G U8A G12A C22U G48A A69C,0.522
10,C4G G12A U26A,≤ 0.5
11,C4G U26G G39C G48A,0.611
12,C4G G12A C66G,0.503
13,C4U A15U U64C A65G,≤ 0.5
14,C4G U19A C46U A70U,≤ 0.5
15,C4G G17C A37U G58A C61A,≤ 0.5
16,C4G U16C C31U G51A,0.533
17,C4G G18C U64A,≤ 0.5
18,C4G U16C C27G A40G G48A A57C C62U,0.537
19,C4G U26A C27U A42C G51A A65U,≤ 0.5
20,C4G G18C G63A,≤ 0.5
21,C4U A14U A42G C46U,≤ 0.5
22,C4G G12A C30U G63A G68C,0.574
23,C4U A15C A43U,≤ 0.5
24,C4G G18C C46G,≤ 0.5

row,Variant,yeast fitness
1,C4G G44A A45C,≤ 0.5
2,C4G U16G C30U C34A U53G U59C A70C,≤ 0.5
3,C4G U16C U19C U32A C46U G63C,≤ 0.5
4,C4G G67A A69C,≤ 0.5
5,C4G U53G C66A,≤ 0.5
6,C4G U32G A69C,≤ 0.5
7,C4G U16C C29G A36U C60G,≤ 0.5
8,C4U A15C C55U G63C,≤ 0.5
9,C4U A15C A37G A40G G68U,≤ 0.5
10,C4G G17A A20C C61U,≤ 0.5
11,C4U A20C,1.03
12,C4G U8C A15C C31A A36U A37C C60A A65G A69G,≤ 0.5
13,C4G U19C G51A A65G,≤ 0.5
14,C4G G23A C29G A37C,0.651
15,C4G U8A G12A A14G G48A A69C,≤ 0.5
16,C4U A14U C24G C30U C60G C62U,0.663
17,C4U A15C G51A,≤ 0.5
18,C4U A15C G51C,≤ 0.5
19,C4G U28C,0.77
20,C4G U54G C62A,0.579
21,C4G U19C U47A C49U G68C,≤ 0.5
22,C4G U35A U54C C61G,0.765
23,C4G U7G A65G,0.622
24,C4U A21G G52A G63A,≤ 0.5

row,Variant,yeast fitness
1,C4G U59A U64G A65C,≤ 0.5
2,C4G G39A U53A,≤ 0.5
3,C4G G17A G51A C66U,≤ 0.5
4,C4G G25A C60G C62G,0.57
5,C4G U7G U13G A20U C31A C34G A42C,≤ 0.5
6,C4G G17A U28A C31G A57G C62U,≤ 0.5
7,C4U A20C C49U C61A,≤ 0.5
8,C4G G23C C29U,0.501
9,C4G U7G U59G G63C,≤ 0.5
10,C4G U7C G41A A42C G50C A70G,≤ 0.5
11,C4G G50C C61U,0.52
12,C4G U32C G63C,0.605
13,C4G G17A C66U,0.596
14,C4G G12C A40G,≤ 0.5
15,C4G U8A G12A G48A A69C A70U,0.561
16,C4G U7A U26A A40C A42G G58C,≤ 0.5
17,C4U A15G A65U,0.69
18,C4G U7G G12C A20U U28G,≤ 0.5
19,C4U A14C G68C,≤ 0.5
20,C4U A20C U47A A65U,≤ 0.5
21,C4G U28G C30A A42G A43C C61G,≤ 0.5
22,C4U A15C G63C,0.556
23,C4U A20G C27A G52A,≤ 0.5
24,C4G G56C,0.699

row,Variant,yeast fitness
1,C4U A14G A15C G63C,≤ 0.5
2,C4G U19A C27A G58C C61A A69U,≤ 0.5
3,C4G G58A G67U A69C,0.542
4,C4G U7C C11U C22U U35G C61A,≤ 0.5
5,C4G U16C C27G A40G G48A C55A A57C,≤ 0.5
6,C4G G18C A70C,0.508
7,C4G U28G C30A A43C C61G,0.571
8,C4G U28C G56U U59A,0.606
9,C4G U8G C60A U64A C66U,0.711
10,C4U A20G C24U,0.624
11,C4G U7G G10C G38C C49G A69C,≤ 0.5
12,C4G U19A A37U A42G,0.55
13,C4G U16C C31U,0.554
14,C4G G52C A57C G63C,≤ 0.5
15,C4G U35G A70C,0.552
16,C4G U26A C30U,≤ 0.5
17,C4G U7G G12C A20U U32A,≤ 0.5
18,C4G U28G C30A A43C C61G A65G,≤ 0.5
19,C4G U32G C62U G67U,≤ 0.5
20,C4G G18C C33G G41A,≤ 0.5
21,C4U A21C C22A C60U,≤ 0.5
22,C4G G23A C29G A37C C60G,0.808
23,C4G U32A C34G G41C,≤ 0.5
24,C4G U8C C24G A42C C61G,≤ 0.5

row,Variant,yeast fitness
1,C4G U16G,0.831
2,C4G U8C U28G C49A C62G,≤ 0.5
3,C4G U35C G39A C62A,0.511
4,C4U A36C C49U G58A,0.612
5,C4G U16G C30U C34A U53G,≤ 0.5
6,C4G U8C U16A A21C C24G A37U C49U C55U,≤ 0.5
7,C4U A14U C33G A69U,≤ 0.5
8,C4G U19A C31G,≤ 0.5
9,C4G G17A C30U,≤ 0.5
10,C4U A20C A40U C55G,0.578
11,C4G U8A C22U C46G G63A,≤ 0.5
12,C4G U53A,0.594
13,C4G U16C A45G,0.597
14,C4U A15C C29U U54C C61G G63A,≤ 0.5
15,C4G G23A C29G A37C C61G,≤ 0.5
16,C4U A21C C24U G38A,≤ 0.5
17,C4G U19C C62U,0.799
18,C4U A15G C22U A69U,≤ 0.5
19,C4U A14G C30G A36U,≤ 0.5
20,C4U A15C C30G,≤ 0.5
21,C4U A20C C55G,≤ 0.5
22,C4G U7C C22U U35G C61A,≤ 0.5
23,C4U A14U G39A C49G,≤ 0.5
